Experimental data gathered from unrelated publications.
Converted amounts (≈) assume the structure as drawn.

Structure (SMILES)	target or system	assay	test system	conditions	endpoint	value
Nc1ccn(C[C@@H](CO)OCP(=O)(O)O)c(=O)n1	Human alphaherpesvirus 1	cytopathic effect	HEL		EC50	2000 nM
CN[C@H](CC(C)C)C(=O)N[C@H]1C(=O)N[C@@H](CC(N)=O)C(=O)N[C@H]2C(=O)N[C@H]3C(=O)N[C@H](C(=O)N[C@H](C(=O)O)c4cc(O)cc(O)c4-c4cc3ccc4O)[C@H](O)c3ccc(c(Cl)c3)Oc3cc2cc(c3O[C@@H]2O[C@H](CO)[C@@H](O)[C@H](O)[C@H]2O[C@H]2C[C@](C)(N)[C@H](O)[C@H](C)O2)Oc2ccc(cc2Cl)[C@H]1O	Bacteroides fragilis	microbial growth, agar dilution		48 h	MIC	> 16 µg/mL
O=c1c2ccccc2[se]n1-c1ccccc1	MRC5	cell growth or viability, MTT		125 µM, 72 h	inhibition	56%
COc1ccc(C(=O)c2c[nH]c3ncc(-c4ccc(N5CCN(C(=O)OC(C)(C)C)CC5)nc4)cc23)cc1	MRC5	cell growth or viability, MTT		10 µM, 48 h	viability	80.2%
[O-][N+]1=C(c2ccc(Cl)cc2)C2=NCCN2c2ccccc21	Bacteroides fragilis	microbial growth			MIC50	≤ 0.06 µg/mL
OC(Cn1cncn1)(Cn1cncn1)c1ccc(F)cc1F	Aspergillus niger	microbial growth	ATCC16404		MIC	128 µg/mL (≈ 418 µM)
CCCCCOc1ccc(-c2cc(-c3ccc(C(=O)N[C@H]4C[C@@H](O)[C@@H](O)NC(=O)[C@@H]5[C@@H](O)[C@@H](C)CN5C(=O)[C@H]([C@H](O)CC(N)=O)NC(=O)[C@H]([C@H](O)[C@@H](O)c5ccc(O)c(OS(=O)(=O)O)c5)NC(=O)[C@@H]5C[C@@H](O)CN5C(=O)[C@H]([C@@H](C)O)NC4=O)cc3)no2)cc1	Lodderomyces parapsilosis	biofilm formation		16 µg/mL	inhibition	49%
O=C(c1ccc(F)cc1)c1c[nH]c2ncc(-c3ccnc(N4CCNCC4)c3)cc12	MRC5	cell growth or viability, MTT		10 µM, 48 h	viability	90.1%
